Data taken from ChEMBL document CHEMBL4350961, “Discovery of Pyrrolo[3,2- d]pyrimidin-4-one Derivatives as a New Class of Potent and Cell-Active Inhibitors of P300/CBP-Associated Factor Bromodomain” (J Med Chem, 2019).
Calls of active or inactive are those of the source. The rule behind the calls is not given here.

Columns and labels:
[1] = molecular target: Ephrin type-B receptor 4 (Homo sapiens) (UniProt P54760); assay: Inhibition of recombinant human EphB4 (561 to end residues) at 10 uM using poly (Glu, Tyr) 4:1 as substrate measured after 40 mins in presence of [gamma33P]ATP by scintillation counting method
[2] = molecular target: Inhibitor of nuclear factor kappa-B kinase subunit alpha (Homo sapiens) (UniProt O15111); assay: Inhibition of recombinant full-length human IKKalpha (959 to end residues) at 10 uM using peptide substrate measured after 40 mins in presence of [gamma33P]ATP by scintillation counting method
[3] = molecular target: Fibroblast growth factor receptor 3 (Homo sapiens) (UniProt P22607); assay: Inhibition of recombinant human FGFR3 (447 to 761 residues) at 10 uM using poly(Glu, Tyr) 4:1 as substrate measured after 40 mins in presence of [gamma33P]ATP by scintillation counting method
[4] = molecular target: Bromodomain-containing protein 7 (Homo sapiens) (UniProt Q9NPI1); assay: Binding affinity to human partial length BRD7 (L125 to R254 residues) expressed in mammalian expression system at 1 uM by BROMOscan assay
Procedure, shortened: (§1)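 BROMOscan bromodomain cross-screen run by an outside service, compound at 1 µM against 32 recombinant bromodomains. Binding given as percent of control.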

Homo sapiens [5] = species: Homo sapiens; assay: Inhibition of recombinant full-length human AURKA I31F mutant at 10 uM using LRRASLG as substrate measured after 40 mins in presence of [gamma33P]ATP by scintillation counting method
[6] = molecular target: Protein kinase C theta type (Homo sapiens) (UniProt Q04759); assay: Inhibition of recombinant full-length human PKCtheta at 10 uM using histone H1as substrate measured after 40 mins in presence of [gamma33P]ATP by scintillation counting method
[7] = molecular target: Receptor-interacting serine/threonine-protein kinase 1 (Homo sapiens) (UniProt Q13546); assay: Inhibition of human RIPK1 (8 to 322 residues) using myelin basic protein as substrate measured after 120 mins in presence of [gamma33P]ATP by scintillation counting method
Procedure, shortened: (§2)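 Kinase panel of 422 kinases screened by Eurofins KinaseProfiler at a single test-compound concentration of 10 µM.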

[8] = molecular target: Tyrosine-protein kinase JAK2 (Homo sapiens) (UniProt O60674); assay: Inhibition of recombinant human JAK2 (808 to end residues) at 10 uM using KTFCGTPEYLAPEVRREPRILSEEEQEMFRDFDYIADWC as substrate measured after 40 mins in presence of [gamma33P]ATP by scintillation counting method
[9] = molecular target: Testis-specific serine/threonine-protein kinase 3 (Homo sapiens) (UniProt Q96PN8); assay: Inhibition of recombinant full-length human TSSK3 at 10 uM using AMARAASAAALARRR as substrate measured after 40 mins in presence of [gamma33P]ATP by scintillation counting method
[10] = molecular target: Protein kinase C beta type (Homo sapiens) (UniProt P05771); assay: Inhibition of recombinant human PKCbeta1 (2 to end residues) at 10 uM using histone H1 as substrate measured after 40 mins in presence of [gamma33P]ATP by scintillation counting method
[11] = molecular target: Protein kinase C epsilon type (Homo sapiens) (UniProt Q02156); assay: Inhibition of recombinant human PKCepsilon (2 to end residues) at 10 uM using ERMRPRKRQGSVRRRV as substrate measured after 40 mins in presence of [gamma33P]ATP by scintillation counting method
[12] = molecular target: Tyrosine-protein kinase ITK/TSK (Homo sapiens) (UniProt Q08881); assay: Inhibition of recombinant human ITK (352 to 617 residues) at 10 uM using myelin basic protein as substrate measured after 40 mins in presence of [gamma33P]ATP by scintillation counting method
[13] = molecular target: Bromodomain-containing protein 9 (Homo sapiens) (UniProt Q9H8M2); assay: Binding affinity to human partial length BRD9 (R130 to V259 residues) expressed in bacterial expression system at 1 uM by BROMOscan assay; procedure, shortened: as §1
[14] = molecular target: Calcium/calmodulin-dependent protein kinase type II subunit beta (Homo sapiens) (UniProt Q13554); assay: Inhibition of recombinant full-length human CaMK2beta (1 to 315 residues) at 10 uM using calmodulin as substrate measured after 40 mins in presence of [gamma33P]ATP by scintillation counting method
[15] = molecular target: Mitogen-activated protein kinase kinase kinase 3 (Homo sapiens) (UniProt Q99759); assay: Inhibition of recombinant full-length human MEKK3 at 10 uM using myelin basic protein as substrate measured after 40 mins in presence of [gamma33P]ATP by scintillation counting method
[16] = molecular target: Focal adhesion kinase 1 (Homo sapiens) (UniProt Q05397); assay: Inhibition of recombinant human FAK (411 to 686 residues) at 10 uM using EEEEYEEEEEEYYIIEEEEEEYEEEEEEYYEEEEEEKKKK as substrate measured after 40 mins in presence of [gamma33P]ATP by scintillation counting method
[17] = molecular target: Platelet-derived growth factor receptor beta (Homo sapiens) (UniProt P09619); assay: Inhibition of recombinant human PDGFRbeta (557 to end residues) at 10 uM using poly(Glu, Tyr) 4:1 as substrate measured after 40 mins in presence of [gamma33P]ATP by scintillation counting method
[18] = molecular target: Tribbles homolog 2 (Homo sapiens) (UniProt Q92519); assay: Inhibition of recombinant full-length human TRB2 at 10 uM using RRRFRPASPLRGPPK as substrate measured after 120 mins in presence of [gamma33P]ATP by scintillation counting method
[19] = molecular target: PI3K p110 delta/p85 alpha (Mus musculus) (UniProt P26450+O35904); assay: Inhibition of recombinant full-length mouse PI3K p110delta/p85alpha at 10 uM using phosphatidylinositol-4, 5-bisphosphate as substrate measured after 40 mins by HTRF assay; assay type: protein-complex assay
[20] = molecular target: Ephrin type-A receptor 8 (Homo sapiens) (UniProt P29322); assay: Inhibition of recombinant human EphA8 (615 to 911 residues) at 10 uM using KTFCGTPEYLAPEVRREPRILSEEEQEMFRDFDYIADWC as substrate measured after 40 mins in presence of [gamma33P]ATP by scintillation counting method
[21] = molecular target: Cyclin-dependent kinase-like 4 (Homo sapiens) (UniProt Q5MAI5); assay: Inhibition of human CDKL4 at 10 uM by radiometric method; procedure, shortened: as §2
Homo sapiens [22] = species: Homo sapiens; assay: Inhibition of recombinant human MARK1 T20S mutant (2 to end residues) at 10 uM using KKKVSRSGLYRSPSMPENLNRPR as substrate measured after 40 mins in presence of [gamma33P]ATP by scintillation counting method
[23] = molecular target: Serine/threonine-protein kinase PLK1 (Homo sapiens) (UniProt P53350); assay: Inhibition of recombinant full-length human Plk1 at 10 uM using casein as substrate measured after 40 mins in presence of [gamma33P]ATP by scintillation counting method
[24] = Tmax in Sprague-Dawley rat at 10 mg/kg, po administered via gavage by LC-MS/MS analysis; assay type: ADME, organism-based; settings: in vivo

Chain of Testis-specific serine/threonine-protein kinase 3 (Homo sapiens) (Q96PN8 whole entry): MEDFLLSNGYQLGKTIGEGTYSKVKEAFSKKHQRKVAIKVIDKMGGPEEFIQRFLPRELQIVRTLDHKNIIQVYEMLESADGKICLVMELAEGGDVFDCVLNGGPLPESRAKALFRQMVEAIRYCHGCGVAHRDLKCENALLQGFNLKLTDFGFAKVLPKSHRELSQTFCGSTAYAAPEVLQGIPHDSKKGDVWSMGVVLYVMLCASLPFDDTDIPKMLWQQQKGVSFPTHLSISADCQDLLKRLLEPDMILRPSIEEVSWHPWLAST
Chain of Focal adhesion kinase 1 (Homo sapiens) (Q05397 2-1052 limits assumed): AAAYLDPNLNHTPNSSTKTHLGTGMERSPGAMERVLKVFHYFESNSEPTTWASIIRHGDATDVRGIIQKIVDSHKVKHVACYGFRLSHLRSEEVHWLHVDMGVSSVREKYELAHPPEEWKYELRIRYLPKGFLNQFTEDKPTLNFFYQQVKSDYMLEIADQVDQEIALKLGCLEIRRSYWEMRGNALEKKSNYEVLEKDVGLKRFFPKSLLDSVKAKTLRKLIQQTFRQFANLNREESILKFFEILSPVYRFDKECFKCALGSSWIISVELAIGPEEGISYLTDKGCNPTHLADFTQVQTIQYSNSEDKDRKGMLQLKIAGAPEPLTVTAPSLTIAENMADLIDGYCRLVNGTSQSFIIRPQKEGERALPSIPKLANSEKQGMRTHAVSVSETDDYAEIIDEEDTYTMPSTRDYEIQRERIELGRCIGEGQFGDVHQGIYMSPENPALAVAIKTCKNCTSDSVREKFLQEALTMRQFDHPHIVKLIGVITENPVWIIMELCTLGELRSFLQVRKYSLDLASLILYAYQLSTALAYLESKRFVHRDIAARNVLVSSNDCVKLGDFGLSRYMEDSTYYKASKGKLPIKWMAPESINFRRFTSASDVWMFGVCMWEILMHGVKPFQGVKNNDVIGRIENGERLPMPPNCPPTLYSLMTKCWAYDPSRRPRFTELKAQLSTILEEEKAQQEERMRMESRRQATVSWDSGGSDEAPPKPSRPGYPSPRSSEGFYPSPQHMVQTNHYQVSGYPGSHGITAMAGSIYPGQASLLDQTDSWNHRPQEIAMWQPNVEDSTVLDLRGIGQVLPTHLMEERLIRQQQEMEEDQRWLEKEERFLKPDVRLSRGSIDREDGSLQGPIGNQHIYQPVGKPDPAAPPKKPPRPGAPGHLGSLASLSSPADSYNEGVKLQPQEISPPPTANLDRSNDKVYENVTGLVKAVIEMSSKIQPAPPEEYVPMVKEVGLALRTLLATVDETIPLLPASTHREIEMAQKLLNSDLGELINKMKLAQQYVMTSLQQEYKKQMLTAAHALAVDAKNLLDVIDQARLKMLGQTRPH
Chain of Protein kinase C beta type (Homo sapiens) (P05771 2-671 limits assumed): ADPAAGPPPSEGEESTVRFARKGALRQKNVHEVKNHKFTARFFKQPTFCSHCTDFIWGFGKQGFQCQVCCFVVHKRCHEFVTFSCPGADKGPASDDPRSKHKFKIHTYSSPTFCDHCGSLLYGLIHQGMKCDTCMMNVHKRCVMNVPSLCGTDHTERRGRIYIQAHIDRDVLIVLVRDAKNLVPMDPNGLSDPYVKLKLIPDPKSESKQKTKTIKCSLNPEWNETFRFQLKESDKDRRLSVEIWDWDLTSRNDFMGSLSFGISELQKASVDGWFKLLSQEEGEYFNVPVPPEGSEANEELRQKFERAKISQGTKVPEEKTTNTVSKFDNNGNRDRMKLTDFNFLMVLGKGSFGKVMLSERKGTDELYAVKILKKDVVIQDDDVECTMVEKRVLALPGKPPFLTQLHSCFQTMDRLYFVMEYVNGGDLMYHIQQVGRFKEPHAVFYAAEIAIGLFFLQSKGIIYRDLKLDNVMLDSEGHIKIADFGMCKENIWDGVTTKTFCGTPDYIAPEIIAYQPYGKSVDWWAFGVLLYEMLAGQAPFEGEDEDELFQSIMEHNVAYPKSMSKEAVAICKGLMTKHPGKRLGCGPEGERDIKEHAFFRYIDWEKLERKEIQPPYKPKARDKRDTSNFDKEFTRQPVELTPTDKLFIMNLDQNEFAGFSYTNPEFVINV
Chain of Receptor-interacting serine/threonine-protein kinase 1 (Homo sapiens) (Q13546 whole entry, the tested form may be a part): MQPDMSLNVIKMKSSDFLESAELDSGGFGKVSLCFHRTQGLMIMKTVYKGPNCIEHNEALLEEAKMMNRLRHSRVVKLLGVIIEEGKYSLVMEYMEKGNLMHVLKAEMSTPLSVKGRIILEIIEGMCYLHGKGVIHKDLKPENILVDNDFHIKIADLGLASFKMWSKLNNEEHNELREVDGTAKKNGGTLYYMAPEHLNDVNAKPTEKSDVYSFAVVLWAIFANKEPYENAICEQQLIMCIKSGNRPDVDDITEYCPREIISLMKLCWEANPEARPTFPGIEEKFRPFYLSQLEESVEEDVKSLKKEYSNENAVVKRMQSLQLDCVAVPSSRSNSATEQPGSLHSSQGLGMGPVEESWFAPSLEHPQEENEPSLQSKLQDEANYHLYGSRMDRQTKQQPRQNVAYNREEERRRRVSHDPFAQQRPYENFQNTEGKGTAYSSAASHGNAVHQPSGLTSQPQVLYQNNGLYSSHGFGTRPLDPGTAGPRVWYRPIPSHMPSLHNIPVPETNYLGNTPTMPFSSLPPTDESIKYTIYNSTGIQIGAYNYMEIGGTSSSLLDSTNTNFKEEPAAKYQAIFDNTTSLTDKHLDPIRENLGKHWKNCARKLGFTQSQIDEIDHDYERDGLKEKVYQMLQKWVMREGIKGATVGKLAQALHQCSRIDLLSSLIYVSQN
Chain of Cyclin-dependent kinase-like 4 (Homo sapiens) (Q5MAI5 whole entry): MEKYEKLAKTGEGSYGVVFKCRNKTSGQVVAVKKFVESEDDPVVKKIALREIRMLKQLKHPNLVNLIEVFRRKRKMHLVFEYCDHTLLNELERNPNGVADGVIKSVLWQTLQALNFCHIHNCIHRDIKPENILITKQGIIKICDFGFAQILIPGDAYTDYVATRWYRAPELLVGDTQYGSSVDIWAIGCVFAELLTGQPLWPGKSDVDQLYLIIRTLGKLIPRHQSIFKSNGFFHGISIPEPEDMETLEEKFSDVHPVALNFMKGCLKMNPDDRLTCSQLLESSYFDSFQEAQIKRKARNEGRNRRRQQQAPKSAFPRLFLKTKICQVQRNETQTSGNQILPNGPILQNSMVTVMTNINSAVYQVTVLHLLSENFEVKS
Chain of Tyrosine-protein kinase JAK2 (Homo sapiens) (O60674 whole entry): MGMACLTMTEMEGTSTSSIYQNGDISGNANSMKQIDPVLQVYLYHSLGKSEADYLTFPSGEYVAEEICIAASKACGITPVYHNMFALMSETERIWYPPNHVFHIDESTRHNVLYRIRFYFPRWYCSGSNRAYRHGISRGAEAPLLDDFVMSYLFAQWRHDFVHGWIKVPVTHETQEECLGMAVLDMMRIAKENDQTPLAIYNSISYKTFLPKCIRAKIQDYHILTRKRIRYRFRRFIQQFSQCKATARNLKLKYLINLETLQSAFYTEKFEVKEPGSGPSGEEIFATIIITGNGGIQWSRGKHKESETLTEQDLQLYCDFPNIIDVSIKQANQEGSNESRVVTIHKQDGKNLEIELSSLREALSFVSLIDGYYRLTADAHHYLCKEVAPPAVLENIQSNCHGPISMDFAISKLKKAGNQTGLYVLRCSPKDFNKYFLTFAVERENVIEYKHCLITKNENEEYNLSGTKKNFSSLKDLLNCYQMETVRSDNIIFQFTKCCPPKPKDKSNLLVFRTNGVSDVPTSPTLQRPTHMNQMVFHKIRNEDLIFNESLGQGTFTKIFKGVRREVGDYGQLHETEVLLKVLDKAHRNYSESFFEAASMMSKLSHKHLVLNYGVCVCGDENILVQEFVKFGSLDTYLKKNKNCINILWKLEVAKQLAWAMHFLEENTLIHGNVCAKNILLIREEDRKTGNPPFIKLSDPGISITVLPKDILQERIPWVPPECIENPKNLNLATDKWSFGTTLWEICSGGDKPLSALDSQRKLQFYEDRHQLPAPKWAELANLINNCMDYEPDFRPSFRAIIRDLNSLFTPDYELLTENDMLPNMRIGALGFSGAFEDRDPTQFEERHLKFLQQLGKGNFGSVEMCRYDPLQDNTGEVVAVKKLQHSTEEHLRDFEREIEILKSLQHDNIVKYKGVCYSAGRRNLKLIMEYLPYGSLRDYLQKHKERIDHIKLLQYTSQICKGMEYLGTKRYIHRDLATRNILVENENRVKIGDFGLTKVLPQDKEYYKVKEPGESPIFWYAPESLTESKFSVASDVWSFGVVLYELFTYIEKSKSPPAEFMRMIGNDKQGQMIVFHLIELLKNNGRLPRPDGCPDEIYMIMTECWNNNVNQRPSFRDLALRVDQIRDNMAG
Chain of Protein kinase C theta type (Homo sapiens) (Q04759 whole entry, looked up, the tested form may be a part): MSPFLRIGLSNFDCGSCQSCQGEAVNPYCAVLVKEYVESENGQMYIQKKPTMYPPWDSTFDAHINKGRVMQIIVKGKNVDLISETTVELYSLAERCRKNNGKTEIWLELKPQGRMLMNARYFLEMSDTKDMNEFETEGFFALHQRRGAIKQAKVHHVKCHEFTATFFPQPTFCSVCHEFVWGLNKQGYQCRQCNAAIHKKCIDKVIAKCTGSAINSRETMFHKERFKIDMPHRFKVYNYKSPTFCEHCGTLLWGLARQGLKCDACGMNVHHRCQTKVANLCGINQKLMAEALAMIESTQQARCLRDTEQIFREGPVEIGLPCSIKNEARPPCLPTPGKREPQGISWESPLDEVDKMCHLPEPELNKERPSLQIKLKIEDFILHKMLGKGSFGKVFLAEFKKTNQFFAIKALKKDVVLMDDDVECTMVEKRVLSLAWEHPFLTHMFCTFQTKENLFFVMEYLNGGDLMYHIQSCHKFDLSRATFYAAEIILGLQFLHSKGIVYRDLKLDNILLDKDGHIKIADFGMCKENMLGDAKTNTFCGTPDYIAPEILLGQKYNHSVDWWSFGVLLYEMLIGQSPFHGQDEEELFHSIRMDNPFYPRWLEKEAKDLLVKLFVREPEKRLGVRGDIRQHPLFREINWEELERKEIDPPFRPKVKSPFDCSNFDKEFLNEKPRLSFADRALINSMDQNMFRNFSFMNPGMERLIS

CN1C[C@H](Nc2nc3cc[nH]c3c(=O)n2C)C[C@H](c2ccc3c(c2)OCCO3)C1
inhibition [1]: inactive | inhibition [2]: inactive | inhibition [3]: inactive | Activity [4]: inactive | inhibition (Homo sapiens [5]): inactive | inhibition [6]: inactive | inhibition [7]: inactive | inhibition [8]: inactive | inhibition [9]: inactive | inhibition [10]: inactive | inhibition [11]: inactive | inhibition [12]: inactive | Activity [13]: inactive | inhibition [14]: inactive | inhibition [15]: inactive | inhibition [16]: inactive | inhibition [17]: inactive | inhibition [18]: inactive | inhibition [19]: inactive | inhibition [20]: inactive | inhibition [21]: inactive | inhibition (Homo sapiens [22]): inactive | inhibition [23]: inactive | Tmax [24]: 40.2 min
